{"data": "Assay results gathered from unrelated publications", "SIRT3": "NAD-dependent protein deacetylase sirtuin-3, mitochondrial (SIRT3, Homo sapiens, UniProt Q9NTG7)", "DRD1": "D(1A) dopamine receptor (DRD1, Homo sapiens, UniProt P21728)", "PTGS1": "Prostaglandin G/H synthase 1 (PTGS1, Ovis aries, UniProt P05979)"}
{"Structure (SMILES)": "CCCCCCCCCCCCNC(=S)NCCCC[C@H](NC(=O)OCc1ccccc1)C(=O)N[C@@H](Cc1c[nH]c2ccccc12)C(=O)N[C@@H](CCNC(=N)N)C(N)=O", "target": "SIRT3", "read-out": "enzyme activity", "mode": "inhibitor", "tested at": "10 µM", "inhibition [%]": 48}
{"Structure (SMILES)": "COc1ccc(-n2nc(OCCCN3CCCCC3)ccc2=O)cc1", "target": "Transient receptor potential cation channel subfamily V member 1 (TRPV1, Homo sapiens, UniProt Q8NER1)", "read-out": "ligand displacement", "tested at": "1 µM", "inhibition [%]": 44.5}
{"Structure (SMILES)": "Oc1cccc(Nc2nc(-c3ccc(F)cc3F)cs2)c1", "target": "DRD1", "read-out": "cell-free assay", "tested at": "10 µM", "inhibition [%]": 21.2}
{"Structure (SMILES)": "C[C@@H]1O[C@@H](OC[C@H]2O[C@@H](O[C@H]3[C@H](Oc4c(-c5ccc(O)cc5)oc5cc(O)cc(O)c5c4=O)O[C@H](CO)[C@@H](O)[C@@H]3O)[C@H](O)[C@@H](O)[C@@H]2O)[C@H](O)[C@H](O)[C@H]1O", "target": "PTGS1", "read-out": "enzyme activity", "mode": "inhibitor", "technique": "absorbance", "tested at": "50 µM", "inhibition [%]": 53.3}
{"Structure (SMILES)": "CCCCCC1C=Cc2cc(Cl)cc(Br)c2O1 (centres unmarked)", "target": "SIRT3", "read-out": "enzyme activity", "mode": "inhibitor", "technique": "fluorescence", "tested at": "200 µM", "inhibition [%]": 2}
{"Structure (SMILES)": "COc1cc(NC(C)=O)c(Cl)cc1C(=O)Nc1nccs1", "target": "DRD1", "read-out": "cell-free assay", "tested at": "10 µM", "inhibition [%]": -7.2}
{"Structure (SMILES)": "CCCCCCCCCCCCNC(=S)NCCCC[C@H](NC(=O)OCc1ccccc1)C(=O)N[C@@H](Cc1c[nH]c2ccccc12)C(=O)N[C@@H](CCCCN)C(N)=O", "target": "SIRT3", "read-out": "enzyme activity", "mode": "inhibitor", "tested at": "10 µM", "inhibition [%]": 21}
{"Structure (SMILES)": "COc1ccc2c(c1)C(CC(=O)O)=C/C2=C\\c1ccc(-c2ccccc2)cc1", "target": "PTGS1", "read-out": "enzyme activity", "mode": "inhibitor", "tested at": "4 µM", "inhibition [%]": 49}
{"Structure (SMILES)": "CN(C)C1CCN(CC#Cc2nn(C3CCCC3)c3nc(NCc4ccccc4)ncc23)C1 (centres unmarked)", "target": "Ribosomal protein S6 kinase alpha-3 (RPS6KA3, Homo sapiens, UniProt P51812)", "read-out": "enzyme activity", "mode": "inhibitor", "technique": "FRET", "tested at": "1 µM", "inhibition [%]": 2}
{"Structure (SMILES)": "CNc1cc(Oc2cc(C(=O)Nc3cc(N4CCN(C)CC4)cc(C(F)(F)F)c3)ccc2C)ncn1", "target": "STE20-related kinase adapter protein alpha (STRADA, Homo sapiens, UniProt Q7RTN6)", "read-out": "target engagement in cells", "mode": "inhibitor", "technique": "chemoproteomics", "cell line": "Huh-7", "tested at": "1 µM", "inhibition [%]": -86.8}
{"Structure (SMILES)": "CCCCCCCCCCCCNC(=S)NCCCC[C@H](NC(=O)C1CCCCC1)C(=O)N[C@H](C)C(=O)N[C@@H](CCCNC(=N)N)C(N)=O", "target": "SIRT3", "read-out": "enzyme activity", "mode": "inhibitor", "tested at": "10 µM", "inhibition [%]": 41}
{"Structure (SMILES)": "CCCCCc1cc(=O)c2cc(Cl)cc(Br)c2o1", "target": "SIRT3", "read-out": "enzyme activity", "mode": "inhibitor", "technique": "fluorescence", "tested at": "200 µM", "inhibition [%]": 4.5}
{"Structure (SMILES)": "O=C(c1ccc(Cl)cc1)N(Cc1ccccc1)C1CCCCC1", "target": "Type-2 angiotensin II receptor (AGTR2, Homo sapiens, UniProt P50052)", "read-out": "cell-free assay", "tested at": "10 µM", "inhibition [%]": 4.4}
{"Structure (SMILES)": "CCCCNC(=S)NCCCC[C@H](NS(=O)(=O)c1cccc(F)c1)C(=O)N[C@@H](Cc1c[nH]c2ccccc12)C(=O)NC1CCC1", "target": "SIRT3", "read-out": "enzyme activity", "mode": "inhibitor", "tested at": "1 µM", "inhibition [%]": 16}
{"Structure (SMILES)": "Cc1ccc(S(=O)(=O)n2cc(CCC3CC(=O)c4cc(Cl)cc(Br)c4O3)c3ccccc32)cc1 (centres unmarked)", "target": "SIRT3", "read-out": "enzyme activity", "mode": "inhibitor", "technique": "fluorescence", "tested at": "200 µM", "inhibition [%]": 13}
{"Structure (SMILES)": "C[C@@H](NC(=O)[C@H](CCCCNC(=O)C(F)(F)F)NS(C)(=O)=O)C(=O)N[C@@H](CCCNC(=N)N)C(N)=O", "target": "SIRT3", "read-out": "enzyme activity", "mode": "inhibitor", "tested at": "100 µM", "inhibition [%]": 10}
{"Structure (SMILES)": "CCCCCC1CC(=O)c2cc([N+](=O)[O-])ccc2O1 (centres unmarked)", "target": "SIRT3", "read-out": "enzyme activity", "mode": "inhibitor", "technique": "fluorescence", "tested at": "200 µM", "inhibition [%]": 16}
{"Structure (SMILES)": "O=c1c(O[C@@H]2O[C@H](CO)[C@@H](O)[C@H](O)[C@H]2O)c(-c2ccc(O)cc2)oc2cc(O)cc(O)c12", "target": "PTGS1", "read-out": "enzyme activity", "mode": "inhibitor", "technique": "absorbance", "tested at": "50 µM", "inhibition [%]": 66.9}
{"Structure (SMILES)": "CCCCCC1CC(=O)c2ccc(F)cc2O1 (centres unmarked)", "target": "SIRT3", "read-out": "enzyme activity", "mode": "inhibitor", "technique": "fluorescence", "tested at": "200 µM", "inhibition [%]": 2.2}
{"Structure (SMILES)": "O=C(NC1CCC1)[C@H](Cc1c[nH]c2ccccc12)NC(=O)[C@H](CCCCNC(=S)NCc1n[nH]c(=S)o1)NS(=O)(=O)c1cccc(F)c1", "target": "SIRT3", "read-out": "enzyme activity", "mode": "inhibitor", "tested at": "30 µM", "inhibition [%]": 12}
